Experimental data published in ChEMBL document CHEMBL3091351, “The 3,7-diazabicyclo[3.3.1]nonane scaffold for subtype selective nicotinic acetylcholine receptor (nAChR) ligands. Part 1: the influence of different hydrogen bond acceptor systems on alkyl and (hetero)aryl substituents” (Bioorg Med Chem, 2013).
Calls of active or inactive are those of the source. The rule behind the calls is not given here.

Key:
[1] = Binding affinity to (alpha1)2beta1gammadelta nAChR (unknown origin); design: species or system Homo sapiens
[2] = biological target: T1, Neuronal acetylcholine receptor subunit alpha-7 (Rattus norvegicus, UniProt Q05941); test: Displacement of [3H]methyllycaconitine from alpha7 nAChR in Sprague-Dawley rat forebrain P2 fraction after 90 mins by liquid scintillation counting analysis
[3] = biological target: T2, Neuronal acetylcholine receptor; alpha4/beta2 (Rattus norvegicus, UniProt P09483+P12390); test: Displacement of [3H]epibatidine from alpha4beta2 nAChR in Sprague-Dawley rat forebrain P2 fraction after 90 mins by liquid scintillation counting analysis
Outline: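 Rat forebrain P2 membranes (60 µg protein) in HSS buffer with 0.5 nM (±)-[3H]epibatidine and 6–9 test concentrations. Incubated 90 min at 22 °C; non-specific binding defined with 300 µM (−)-nicotine. Filtered through PEI-presoaked glass fibre filters and counted by liquid scintillation. Run in duplicate to quadruplicate, with 2–10 independent experiments.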

[4] = Displacement of [3H]epibatidine from alpha3beta4 nAChR in calf adrenal membranes fraction after 90 mins by liquid scintillation counting analysis; assay type: cell membranes, Bos taurus
Outline: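 Calf adrenal membranes (60–70 µg) in HSS buffer with 0.5 nM (±)-[3H]epibatidine, 6–9 test concentrations, 90 min at 22 °C. Non-specific binding with 300 µM (−)-nicotine. PEI-presoaked glass fibre filtration, liquid scintillation read-out; duplicate to quadruplicate, 2–10 independent experiments.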

[5] = Displacement of [3H]epibatidine from (alpha1)2beta1gammadelta nAChR in Torpedo californica electroplax after 90 mins by liquid scintillation counting analysis; design: species or system Tetronarce californica
Outline: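 Torpedo californica electroplax membranes (60–70 µg) incubated with (±)-[3H]epibatidine and 6–9 test concentrations in HSS buffer, 90 min at 22 °C. 300 µM (−)-nicotine defined non-specific binding. PEI-presoaked glass fibre filtration, scintillation counting; duplicate to quadruplicate, 2–10 independent experiments.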

[6] = biological target: T3, Nicotinic acetylcholine receptor alpha1/beta1/epsilon/delta (Mus musculus) (UniProt P04756+P09690+P02716+P20782); test: Agonist activity at mouse alpha1beta1epsilondelta nAChR expressed in Xenopus laevis oocytes at 10 uM incubated for 8 secs followed by compound washout for 241 secs by Two-electrode voltage clamp assay; assay type: cell-based
Outline: (§1)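 Stage V oocytes, defolliculated with collagenase, injected with 5–20 ng subunit cRNA and recorded 1–7 days later. Two-electrode clamp at −60 mV in Ringer's with 1 µM atropine, pH 7.2. Perfusion 2 ml/min for α7, 4 ml/min for the others. Test applications were bracketed by ACh controls (30 µM α1β1εδ, 60 µM α7, 100 µM α3β4, 30 µM α4β2).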

[7] = biological target: T2, Neuronal acetylcholine receptor; alpha4/beta2; test: Displacement of [3H]nicotine from alpha4beta2 nAChR in Sprague-Dawley rat brain membrane fraction after 2 to 3 hrs by liquid scintillation counting analysis; assay type: cell membranes
[8] = biological target: Neuronal acetylcholine receptor subunit alpha-7 (Homo sapiens) (UniProt P36544); test: Agonist activity at human alpha7 nAChR expressed in Xenopus laevis oocytes at 10 uM incubated for 12 secs followed by compound washout for 181 secs by Two-electrode voltage clamp assay; assay type: cell-based; outline: as §1
[9] = biological target: T4, Neuronal acetylcholine receptor; alpha4/beta2 (Homo sapiens, UniProt P17787+P43681); test: Displacement of [3H]nicotine from alpha4beta2 nAChR expressed in human SH-EP1 clonal cell membranes after 2 to 3 hrs by liquid scintillation counting analysis
[10] = biological target: T5, Neuronal acetylcholine receptor; alpha3/beta4 (Homo sapiens) (UniProt P30926+P32297); test: Agonist activity at human alpha3beta4 nAChR expressed in Xenopus laevis oocytes at 10 uM incubated for 8 secs followed by compound washout for 241 secs by Two-electrode voltage clamp assay; assay type: cell-based; outline: as §1
[11] = biological target: T1, Neuronal acetylcholine receptor subunit alpha-7; test: Displacement of [3H]methyllycaconitine from alpha7 nAChR in Sprague-Dawley rat brain membrane fraction after 2 hrs by liquid scintillation counting analysis; assay type: cell membranes
Outline: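 Competition binding on rat forebrain P2 membranes (60–70 µg protein) with [3H]MLA across 6–9 test concentrations. Incubation 120 min at 22 °C; 1 µM MLA defined non-specific binding. Samples filtered on PEI-presoaked glass fibre, scintillation-counted; duplicate to quadruplicate, 2–10 independent experiments.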

[12] = biological target: T4, Neuronal acetylcholine receptor; alpha4/beta2; test: Agonist activity at human alpha4beta2 nAChR expressed in Xenopus laevis oocytes at 10 uM incubated for 8 secs followed by compound washout for 241 secs by Two-electrode voltage clamp assay; assay type: cell-based; outline: as §1
[13] = biological target: T4, Neuronal acetylcholine receptor; alpha4/beta2; test: Partial agonist activity at human alpha4beta2 nAChR expressed in Xenopus laevis oocytes at 10 uM incubated for 8 secs followed by compound washout for 241 secs by Two-electrode voltage clamp assay; assay type: cell-based
Outline: (§2)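 Oocytes injected with 50 nl of 5–20 ng subunit cRNA and recorded 1–7 days later. Two-electrode voltage clamp at −60 mV, with perfusion at 4 ml/min in Ringer's solution (pH 7.2, 1 µM atropine). Two initial ACh control applications, then a compound application, then a follow-up ACh control. Applications lasted 8 s with a 241 s washout. Control ACh was 100 µM for α3β4 and 30 µM for α4β2.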

[14] = biological target: Neuronal acetylcholine receptor subunit alpha-7 (Homo sapiens) (UniProt P36544); test: Partial agonist activity at human alpha7 nAChR expressed in Xenopus laevis oocytes at 10 uM incubated for 12 secs followed by compound washout for 181 secs by Two-electrode voltage clamp assay; assay type: cell-based
Outline: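 α7-expressing oocytes injected with 50 nl of 5–20 ng cRNA and recorded 1–7 days later. Clamped at −60 mV and perfused at 2 ml/min with Ringer's solution (pH 7.2, 1 µM atropine). Two 60 µM ACh control applications, then a compound application, then a follow-up ACh control. Applications lasted 12 s with a 181 s washout.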

[15] = biological target: T5, Neuronal acetylcholine receptor; alpha3/beta4 (Homo sapiens); test: Partial agonist activity at human alpha3beta4 nAChR expressed in Xenopus laevis oocytes at 10 uM incubated for 8 secs followed by compound washout for 241 secs by Two-electrode voltage clamp assay; assay type: cell-based; outline: as §2
[16] = biological target: T5, Neuronal acetylcholine receptor; alpha3/beta4 (Homo sapiens); test: Antagonist activity at human alpha3beta4 nAChR expressed in Xenopus laevis oocytes assessed as inhibition of acetylcholine-induced effect at 10 uM incubated for 8 secs followed by compound washout for 241 secs by Two-electrode voltage clamp assay; assay type: cell-based
Outline: (§3)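 Oocytes injected with 50 nl of 5–20 ng subunit cRNA and recorded 1–7 days later. Two-electrode voltage clamp at −60 mV, with perfusion at 4 ml/min in Ringer's solution (pH 7.2, 1 µM atropine). Each recording ran two ACh controls, then compound co-applied with ACh, then a follow-up ACh control. Applications lasted 8 s with a 241 s washout. Control ACh was 100 µM for α3β4 and 30 µM for α4β2.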

[17] = biological target: Neuronal acetylcholine receptor subunit alpha-7 (Homo sapiens) (UniProt P36544); test: Antagonist activity at human alpha7 nAChR expressed in Xenopus laevis oocytes assessed as inhibition of acetylcholine-induced effect at 10 uM incubated for 12 secs followed by compound washout for 181 secs by Two-electrode voltage clamp assay; assay type: cell-based
Outline: (§4)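 Oocytes clamped at −60 mV, perfused with Ringer's plus 1 µM atropine, pH 7.2. After two control ACh applications, the compound was co-applied with control ACh (60 µM for α7, 30 µM for α1β1εδ), followed by one further ACh control to gauge rundown. α7 used 2 ml/min perfusion; muscle subtype used 4 ml/min.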

[18] = biological target: T4, Neuronal acetylcholine receptor; alpha4/beta2; test: Antagonist activity at human alpha4beta2 nAChR expressed in Xenopus laevis oocytes assessed as inhibition of acetylcholine-induced effect at 10 uM incubated for 8 secs followed by compound washout for 241 secs by Two-electrode voltage clamp assay; assay type: cell-based; outline: as §3
[19] = biological target: T3, Nicotinic acetylcholine receptor alpha1/beta1/epsilon/delta (Mus musculus); test: Antagonist activity at mouse alpha1beta1epsilondelta nAChR expressed in Xenopus laevis oocytes assessed as inhibition of acetylcholine-induced effect at 10 uM incubated for 8 secs followed by compound washout for 241 secs by Two-electrode voltage clamp assay; assay type: cell-based; outline: as §4

Sequence of Neuronal acetylcholine receptor subunit alpha-7 (Homo sapiens) (P36544 whole entry, the tested form may be a part): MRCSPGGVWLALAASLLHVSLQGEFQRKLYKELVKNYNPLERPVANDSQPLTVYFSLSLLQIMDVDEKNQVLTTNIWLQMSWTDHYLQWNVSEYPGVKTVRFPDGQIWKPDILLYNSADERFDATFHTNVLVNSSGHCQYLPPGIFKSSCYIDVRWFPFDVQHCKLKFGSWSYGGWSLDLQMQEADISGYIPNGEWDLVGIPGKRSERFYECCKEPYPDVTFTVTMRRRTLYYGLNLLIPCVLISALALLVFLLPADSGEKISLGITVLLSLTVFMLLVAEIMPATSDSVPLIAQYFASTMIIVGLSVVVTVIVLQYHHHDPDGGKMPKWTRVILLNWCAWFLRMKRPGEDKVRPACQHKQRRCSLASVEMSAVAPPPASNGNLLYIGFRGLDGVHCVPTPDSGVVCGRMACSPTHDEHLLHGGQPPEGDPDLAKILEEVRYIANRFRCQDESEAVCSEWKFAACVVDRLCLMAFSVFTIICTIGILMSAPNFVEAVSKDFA
T4 sequence (P17787 whole entry): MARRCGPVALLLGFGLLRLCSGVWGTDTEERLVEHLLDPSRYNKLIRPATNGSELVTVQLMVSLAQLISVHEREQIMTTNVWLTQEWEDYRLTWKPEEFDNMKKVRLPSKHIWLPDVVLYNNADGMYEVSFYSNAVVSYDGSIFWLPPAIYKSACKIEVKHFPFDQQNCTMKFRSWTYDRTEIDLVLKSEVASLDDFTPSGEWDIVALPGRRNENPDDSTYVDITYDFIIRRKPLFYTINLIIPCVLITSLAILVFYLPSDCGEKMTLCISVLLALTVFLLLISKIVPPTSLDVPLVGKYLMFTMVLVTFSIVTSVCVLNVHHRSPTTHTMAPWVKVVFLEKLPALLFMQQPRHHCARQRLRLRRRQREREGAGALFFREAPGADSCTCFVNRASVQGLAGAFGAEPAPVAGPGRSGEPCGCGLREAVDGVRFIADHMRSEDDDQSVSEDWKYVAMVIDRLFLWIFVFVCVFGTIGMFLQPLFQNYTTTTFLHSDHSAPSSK
T4 sequence (P43681 whole entry): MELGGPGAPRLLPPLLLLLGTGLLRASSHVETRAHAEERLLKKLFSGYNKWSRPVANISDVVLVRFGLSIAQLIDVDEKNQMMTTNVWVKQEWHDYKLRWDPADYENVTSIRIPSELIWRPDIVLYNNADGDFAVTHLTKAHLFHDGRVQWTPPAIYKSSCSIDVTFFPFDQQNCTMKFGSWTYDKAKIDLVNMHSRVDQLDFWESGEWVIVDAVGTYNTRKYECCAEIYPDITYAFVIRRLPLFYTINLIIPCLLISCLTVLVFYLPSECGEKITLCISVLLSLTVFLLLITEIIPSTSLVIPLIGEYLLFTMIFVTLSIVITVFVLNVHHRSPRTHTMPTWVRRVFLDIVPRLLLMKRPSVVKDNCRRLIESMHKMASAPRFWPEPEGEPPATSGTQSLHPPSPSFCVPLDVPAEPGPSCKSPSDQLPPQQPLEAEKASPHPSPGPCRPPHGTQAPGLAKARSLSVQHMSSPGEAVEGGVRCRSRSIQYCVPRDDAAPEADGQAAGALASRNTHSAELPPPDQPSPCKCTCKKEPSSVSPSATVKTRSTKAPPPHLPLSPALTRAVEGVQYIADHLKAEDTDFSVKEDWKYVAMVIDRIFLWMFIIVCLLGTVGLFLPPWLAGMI
T1 sequence (Q05941 whole entry): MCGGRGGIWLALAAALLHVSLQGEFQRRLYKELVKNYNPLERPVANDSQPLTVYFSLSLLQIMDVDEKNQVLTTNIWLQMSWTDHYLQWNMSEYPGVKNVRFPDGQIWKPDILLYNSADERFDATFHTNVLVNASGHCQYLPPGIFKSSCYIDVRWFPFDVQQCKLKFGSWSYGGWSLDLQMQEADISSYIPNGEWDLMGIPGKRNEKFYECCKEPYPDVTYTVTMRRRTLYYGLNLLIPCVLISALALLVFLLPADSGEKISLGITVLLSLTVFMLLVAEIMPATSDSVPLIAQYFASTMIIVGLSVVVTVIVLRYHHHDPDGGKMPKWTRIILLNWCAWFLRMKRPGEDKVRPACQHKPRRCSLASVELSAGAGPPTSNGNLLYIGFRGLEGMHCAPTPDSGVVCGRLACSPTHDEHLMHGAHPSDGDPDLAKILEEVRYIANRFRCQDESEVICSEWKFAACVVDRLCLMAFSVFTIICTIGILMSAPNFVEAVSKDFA
T2 sequence (P09483 whole entry): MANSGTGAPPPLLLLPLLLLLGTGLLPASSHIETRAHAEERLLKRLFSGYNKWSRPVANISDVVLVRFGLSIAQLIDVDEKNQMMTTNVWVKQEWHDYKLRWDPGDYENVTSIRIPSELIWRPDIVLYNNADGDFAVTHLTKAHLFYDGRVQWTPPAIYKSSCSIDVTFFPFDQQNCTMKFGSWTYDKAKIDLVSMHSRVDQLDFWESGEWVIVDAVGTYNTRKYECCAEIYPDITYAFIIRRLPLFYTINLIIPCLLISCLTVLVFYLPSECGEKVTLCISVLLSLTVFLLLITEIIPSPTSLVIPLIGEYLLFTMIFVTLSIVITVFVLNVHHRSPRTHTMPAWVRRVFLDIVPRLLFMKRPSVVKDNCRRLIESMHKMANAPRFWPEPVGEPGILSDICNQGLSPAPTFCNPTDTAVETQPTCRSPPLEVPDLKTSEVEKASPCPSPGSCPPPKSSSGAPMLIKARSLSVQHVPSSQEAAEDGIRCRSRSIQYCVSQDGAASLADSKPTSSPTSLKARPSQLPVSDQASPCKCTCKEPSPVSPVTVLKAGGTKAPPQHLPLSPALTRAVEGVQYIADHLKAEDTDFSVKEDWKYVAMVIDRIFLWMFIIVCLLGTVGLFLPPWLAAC
T2 sequence (P12390 whole entry): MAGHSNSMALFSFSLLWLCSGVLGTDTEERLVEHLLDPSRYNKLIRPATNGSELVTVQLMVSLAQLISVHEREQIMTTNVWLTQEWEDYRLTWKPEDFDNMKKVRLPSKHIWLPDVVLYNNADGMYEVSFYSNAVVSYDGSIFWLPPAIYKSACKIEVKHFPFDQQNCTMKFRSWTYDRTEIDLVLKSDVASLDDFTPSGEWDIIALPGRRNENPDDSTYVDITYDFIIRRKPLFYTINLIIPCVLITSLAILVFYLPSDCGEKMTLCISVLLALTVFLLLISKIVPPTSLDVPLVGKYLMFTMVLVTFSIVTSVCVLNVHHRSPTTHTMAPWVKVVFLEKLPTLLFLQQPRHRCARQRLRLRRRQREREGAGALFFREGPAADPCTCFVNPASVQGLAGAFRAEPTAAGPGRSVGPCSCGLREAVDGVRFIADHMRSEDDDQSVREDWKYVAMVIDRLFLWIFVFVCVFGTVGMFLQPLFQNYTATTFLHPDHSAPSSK

Structure (SMILES) | Ki [2] [nM] | Ki [3] [nM] | Ki [4] [nM] | Ki [5] [nM] | other results
CN1C[C@@H]2C[C@H](C1)C1CCCC(=O)N1C2 (some centres undefined) |  |  |  |  | Ki [1]: > 50000 nM
O=C(c1ccc(F)cc1)N1C[C@@H]2CNC[C@@H](C2)C1 | > 10000 | 197 | > 10000 | > 10000 | 
O=C(c1c[nH]c2ccccc12)N1C[C@@H]2CNC[C@@H](C2)C1 | > 10000 | > 10000 | > 10000 | > 10000 | 
O=C(C1CCCC1)N1C[C@@H]2CNC[C@@H](C2)C1 |  | 10.8 |  |  | Activity [6]: inactive; Ki [7]: 26.6 nM; Activity [8]: Active; Ki [9]: 20.2 nM; Activity [10]: inactive; Ki [11]: 211 nM
O=C(c1ccc([N+](=O)[O-])cc1)N1C[C@@H]2CNC[C@@H](C2)C1 | 1730 | 15.9 | 4200 | > 5000 | 
Cc1ccc(C(=O)N2C[C@@H]3CNC[C@@H](C3)C2)cc1 | > 10000 | 221 | > 5000 | > 10000 | 
O=C(c1cccs1)N1C[C@@H]2CNC[C@@H](C2)C1 | > 10000 | 17.6 | > 10000 | > 10000 | 
CCCC(=O)N1C[C@@H]2CNC[C@@H](C2)C1 | > 1000 | 3.6 | 266 | > 5000 | Activity [6]: inactive; Activity [12]: Active; Ki [7]: 8.1 nM; Activity [8]: Active; Ki [9]: 2.9 nM; Activity [10]: Active; Ki [11]: 230 nM
O=C(c1ccc(-c2ccccc2)cc1)N1C[C@@H]2CNC[C@@H](C2)C1 |  | 39.9 | 1090 |  | Activity [13]: Active; Activity [14]: Active; Activity [15]: Active; Activity [16]: Active; Activity [17]: Active; Activity [18]: Active
O=C(c1cc2ccccc2[nH]1)N1C[C@@H]2CNC[C@@H](C2)C1 | > 10000 | > 10000 | > 10000 | > 10000 | 
O=C(N1CCCC1)N1C[C@@H]2CNC[C@@H](C2)C1 | > 10000 | > 5000 | > 10000 | > 10000 | 
O=C(c1cnccn1)N1C[C@@H]2CNC[C@@H](C2)C1 | > 10000 | 73.2 | > 10000 | > 10000 | 
O=C(c1ccco1)N1C[C@@H]2CNC[C@@H](C2)C1 |  | 21.4 | 2240 | > 10000 | Ki [7]: 31 nM; Ki [9]: 9.9 nM; Ki [11]: 15000 nM
O=C(CC1CCCC1)N1C[C@@H]2CNC[C@@H](C2)C1 |  | 43.5 |  |  | Activity [19]: Active; Activity [10]: inactive; Activity [17]: Active
CC(C)C(=O)N1C[C@@H]2CNC[C@@H](C2)C1 | > 5000 | 50.3 | 828 |  | Ki [7]: 102 nM; Ki [9]: 44.4 nM; Ki [11]: 645 nM
O=C(c1cccnc1)N1C[C@@H]2CNC[C@@H](C2)C1 | > 10000 | 455 | > 10000 | > 10000 | 
c1ccc(CN2C[C@@H]3CNC[C@@H](C3)C2)cc1 | > 5000 | > 10000 | 570 | > 10000 | 
CCC(=O)N1C[C@@H]2CNC[C@@H](C2)C1 | > 2000 | 4.5 | 329 | > 1000 | Ki [7]: 12.2 nM; Activity [8]: Active; Ki [9]: 10.4 nM; Activity [10]: Active; Ki [11]: 795 nM
CC(C)(C)c1ccc(C(=O)N2C[C@@H]3CNC[C@@H](C3)C2)cc1 | > 10000 | > 10000 | > 10000 | > 10000 | 
O=C(c1cncc(Br)c1)N1C[C@@H]2CNC[C@@H](C2)C1 | > 10000 | 292 | > 5000 | > 10000 | 
CC(C)(C)OC(=O)N1C[C@@H]2CNC[C@@H](C2)C1 | > 5000 | 45 | 1280 | > 10000 | 
O=C(C1CCCCC1)N1C[C@@H]2CNC[C@@H](C2)C1 | > 10000 | > 5000 | > 5000 | > 10000 | 
N#Cc1ccc(C(=O)N2C[C@@H]3CNC[C@@H](C3)C2)cc1 | > 10000 | 20.7 | > 10000 | > 5000 | 
O=C(c1cccc([N+](=O)[O-])c1)N1C[C@@H]2CNC[C@@H](C2)C1 | > 10000 | > 2000 | > 10000 | > 10000 | 
O=C1CCCC2[C@H]3CNC[C@H](C3)CN12 (some centres undefined) |  |  |  |  | Ki [1]: 19000 nM
CC(=O)N1C[C@@H]2CNC[C@@H](C2)C1 | 636 | 5.6 | 664 |  | Activity [6]: inactive; Ki [7]: 18.7 nM; Activity [8]: Active; Ki [9]: 20.2 nM; Activity [10]: Active; Ki [11]: 3280 nM
O=[N+]([O-])c1ccc(S(=O)(=O)N2C[C@@H]3CNC[C@@H](C3)C2)cc1 | > 10000 | 135 | 5700 | > 10000 | 
COc1ccc(C(=O)N2C[C@@H]3CNC[C@@H](C3)C2)c(OC)c1 | > 5000 | > 1000 | > 5000 | > 10000 | 
